From PubChem BioAssay
Shown are actives, neighbours in structure and some others; about 2.3% of the full set was active somewhere.
TRPC4 PAM: allosterically enhances the mouse TRPC4 cation channel. 0.42% of 310,000 active. Q9QUQ5. HEK293 TRPC4beta/mu-opioid, DAMGO EC20, Fluo-4 Ca2+ flux; active compounds read high. B-score at 10 µM;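 active means B-score of calcium response area above 5 SD of library B-scores, with initial fluorescence ratio within 5 SD of library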;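 further: B-score of integrated fluorescence ratio over time as area under calcium response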
TRPC6 activator: mouse TRPC6 channel activation; B-score at 10 µM; HEK293-TRPC6 membrane potential dye fluorescence; active compounds read high; 0.13% of 310,000 active; AID 2550;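 active means B-score of the integrated fluorescence ratio above library mean plus 3 SD, and starting fluorescence ratio within library mean plus 5 SD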;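 further: higher score means more depolarization so channel activation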
TRPC4 block: inhibitors of mouse TRPC4 channel; Q9QUQ5; HEK293 TRPC4beta/mu-opioid, DAMGO-evoked Fluo4 calcium flux; active compounds read low; B-score at 10 µM; 0.39% of 300,000 active; AID 2247;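 active means B-score over 3 SD under the library average, no early fluorescence shift, positive overall ratio signal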
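Material: HEK293 cells with stable TRPC4beta plus mu-opioid receptor expression / Probe or stimulus: DAMGO in two steps, submaximal then maximal / Compound: single concentration per test compound / Technique: kinetic Fluo4 fluorescence imaging of calcium influx / Read-out: per-well B score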
TRPC4 act: opens the mouse TRPC4 cation channel | 0.49% of 310,000 active | AID 2237 | B-score at 10 µM | Q9QUQ5 | HEK293 TRPC4beta/mu-opioid, Fluo4 calcium fluorescence; active compounds read high;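 active means B-score above 5 SD of library B-scores, and initial fluorescence ratio not above library mean plus 5 SD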;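 further: positive B-score marks a calcium rise read as TRPC4 activation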
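Assay system – TRPC4beta and mu-opioid receptor HEK293 stable cells · Measured by – Fluo4 fluorescence, kinetic · Schedule – dye loading 45 min room temperature, 110 s kinetic read · Read-out – B-scored integrated calcium fluorescence ratio · Controls – buffer and maximal DAMGO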
TRPC6 inhibitor: mouse TRPC6 channel inhibition | Q61143 | HEK293-TRPC6, membrane potential dye, ACh-evoked depolarization; active compounds read low | B-score at 10 µM | 1.1% of 310,000 active;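 active means B-score under library mean minus 3 SD, initial fluorescence not abnormally high, positive integrated signal ratio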;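 further: B-score derived from integrated fluorescence ratio over the kinetic read; more negative B-score means stronger inhibition of depolarization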
TRPC4 sel inh 2: second check of whether TRPC6 inhibitors also affect mouse TRPC4; 42% of 920 active; inhibition, % at 10 µM; shares compounds with TRPC6 inhibitor; HEK293 TRPC4/MOR, membrane potential dye fluorescence; channel activated by saturating DAMGO dose;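 active means compounds whose fluorescence signal differed from control wells by over 3 SD, either direction, in both duplicate plates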
TRPC4 spec: selectivity of TRPC6 inhibitors: effect on mouse TRPC4; HEK293 TRPC4/mu-opioid, membrane potential fluorescence; shares compounds with TRPC6 inhibitor; 61% of 920 active; activity change, negative = inhibition, % at 10 µM;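 active means rise or fall in signal beyond 3 SD of buffer-only wells in both replicate plates, either sign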;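 further: integrated kinetic ratio of fluorescence range over baseline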
HEK293 MPD ctr 2-1: second check of TRPC6 inhibitor effects in parental HEK293 cells | shares compounds with TRPC6 inhibitor | parental HEK293 membrane potential dye fluorescence; maximal acetylcholine challenge after compound addition | signal change vs control, % at 10 µM | 31% of 920 active;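 active means membrane potential signal moving either way by over 3 SD of the maximum-effect control, in both duplicate plates, meaning non-specific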
HEK293 MPD ctr-1: parental HEK293 nonspecific activity of TRPC6 inhibitors; shares compounds with TRPC6 inhibitor; parental HEK293 membrane potential dye fluorescence; membrane potential signal change, % at 10 µM; 60% of 920 active; AID 2780;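 active means membrane potential signal shifting up or down by more than 3 SD of buffer-only wells, on both duplicate plates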
HEK293 MPD ctr-2: checks TRPC6 modulator effects in parental HEK293 cells | shares compounds with TRPC6 inhibitor | 51% of 2,400 active | membrane potential dye fluorescence | membrane potential signal change, % at 10 µM | AID 488924;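 active means membrane potential signal moves up or down beyond 5 SD from buffer-only wells, on both duplicate plates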
HEK293 MPD ctr 2-2: second counter-screen for TRPC6 modulators: effect in parental HEK293 cells; shares compounds with TRPC6 inhibitor; membrane potential dye fluorescence; after compound, maximal acetylcholine stimulation; inhibition, % at 10 µM; 14% of 2,400 active;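 active means membrane potential signal drops by more than 5 SD from the mean control signal, in both duplicate plates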;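 further: plate controls were acetylcholine ECmax control wells for no effect and buffer only wells for full effect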
TRPC4 ctr mod: selectivity of TRPC6 modulators against mouse TRPC4. shares compounds with TRPC6 inhibitor. HEK293 TRPC4/mu-opioid, membrane potential fluorescence. percent change from control (negative = decrease, positive = increase), % at 10 µM. 69% of 2,400 active;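 active means membrane potential signal moved up or down beyond 5 SD of buffer control wells, in both duplicate plates, actives on both sides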;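 further: plate controls were assay buffer wells for no effect and DAMGO maximal-effect wells for full effect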
TRPC4 ctr inh 2: second selectivity test of TRPC6 modulators against mouse TRPC4; shares compounds with TRPC6 inhibitor; HEK293 TRPC4/mu-opioid, membrane potential dye fluorescence; stimulated with maximal-effect DAMGO; inhibition, % at 10 µM; 55% of 2,400 active; AID 488928;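 active means drop in membrane potential signal beyond 5 SD of the control wells in both duplicate plates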;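 further: TRPC4 counter screen for TRPC6 hits run under conditions tuned for TRPC6 not TRPC4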
TRPC6 block conf: confirmation of mouse TRPC6 inhibitors; HEK293-TRPC6, membrane potential dye, ACh-evoked depolarization; 43% of 3,300 active; AID 488960; inhibition, % at 10 µM; shares compounds with TRPC6 inhibitor;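 active means fluorescence ratio falls more than 5 SD below the full-stimulation control mean, in both duplicate runs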;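 further: integrated fluorescence ratio of peak minus minimum over baseline after agonist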
TRPC6 act confirm: mouse TRPC6 activator confirmation; shares compounds with TRPC6 inhibitor; 11% of 2,800 active; activation, % at 10 µM; HEK293-TRPC6 membrane potential dye fluorescence, FDSS; AID 488961;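 active means ratio signal rise beyond 5 SD above unstimulated control wells' mean, seen in both duplicate runs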;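 further: plate controls were buffer EC0 wells for no effect and acetylcholine ECmax response for full effect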
* hit, by the source's call.

For NC(=O)CSc1nc2ccccc2c(=O)n1CCc1ccccc1 the results were TRPC4 PAM inactive, TRPC6 activator inactive, TRPC4 block inactive, TRPC4 act inactive and TRPC6 inhibitor inactive.
Screening CCN(CC)CCCN(C(=O)c1ccccc1F)c1nc(-c2ccc(OC)cc2)cs1 returned TRPC4 PAM inactive, TRPC6 activator inactive, TRPC4 block inactive, TRPC4 act inactive, TRPC6 inhibitor -7.1*, TRPC4 sel inh 2 47%*, TRPC4 spec inactive, HEK293 MPD ctr 2-1 inactive, HEK293 MPD ctr-1 -0.1%*, TRPC6 block conf 51%* and TRPC6 act confirm inactive.
Screening CCCn1ncc(CN2CCC(CO)(CC3CCCCO3)CC2)c1C (stereo not given) returned TRPC4 PAM inactive, TRPC6 activator inactive, TRPC4 block inactive, TRPC4 act inactive and TRPC6 inhibitor inactive.
`CC1CN(C(=O)CCNC(=O)c2ccc(Cl)cc2)CC(C)O1` (stereo not given) gave TRPC4 PAM inactive, TRPC6 activator inactive, TRPC4 block inactive, TRPC4 act inactive and TRPC6 inhibitor inactive.
Cc1cc(N2CCN(C)CC2)nc2ccc(NC(=O)CCC(=O)N3CCN(c4ccc([N+](=O)[O-])cc4)CC3)cc12 was read as TRPC4 PAM inactive, TRPC6 activator 12*, TRPC4 block inactive, TRPC4 act inactive, TRPC6 inhibitor inactive, HEK293 MPD ctr-2 237%*, HEK293 MPD ctr 2-2 inactive, TRPC4 ctr mod 44%*, TRPC4 ctr inh 2 inactive, TRPC6 block conf inactive and TRPC6 act confirm 84%*.
COc1cc(/C=N/NC(=O)Cn2nc([N+](=O)[O-])cc2C)cc(Br)c1OCc1ccccc1 was read as TRPC4 PAM inactive, TRPC6 activator inactive, TRPC4 block inactive, TRPC4 act inactive, TRPC6 inhibitor -5.1*, HEK293 MPD ctr-2 inactive, HEK293 MPD ctr 2-2 inactive, TRPC4 ctr mod inactive, TRPC4 ctr inh 2 inactive, TRPC6 block conf inactive and TRPC6 act confirm inactive.
For COc1ccc(-c2csc(N(CCCN(C)C)C(=O)c3ccc(C)cc3)n2)cc1 the results were TRPC4 PAM inactive, TRPC6 activator inactive, TRPC4 block inactive, TRPC4 act inactive, TRPC6 inhibitor -6.5*, HEK293 MPD ctr-2 inactive, HEK293 MPD ctr 2-2 inactive, TRPC4 ctr mod inactive, TRPC4 ctr inh 2 82%*, TRPC6 block conf 56%* and TRPC6 act confirm inactive.
For CCN1CCN(CCOc2ccc(Br)cc2C)CC1 the results were TRPC4 PAM inactive, TRPC6 activator inactive, TRPC4 block inactive, TRPC4 act inactive and TRPC6 inhibitor inactive.
